Laboratory results as given in ChEMBL document CHEMBL1124192, “Cyclopentenylcytosine. A carbocyclic nucleoside with antitumor and antiviral properties” (J Med Chem, 1988).
Converted amounts (≈) assume the structure as drawn.

Columns and labels:
Cytomegalovirus [1] = assay: Log value for antiviral activity against Cytomegalovirus (AD169) from MRC5 diploid human embryonic lung cells at 100 ug/mL; type: functional
Summary of the method: (§1)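 CMV AD169 yield reduction in MRC5 cells. Subconfluent monolayers infected at MOI 0.2 PFU/cell for 1.5 h at 37 °C, rinsed, then fed drug in MEM + 2% FBS, in duplicate. Drug refed on day 3, cultures harvested on day 6 by freeze-thaw and pooled. Yield titrated by plaque assay under 0.25% agarose overlay for 5–6 days, then formalin-fixed and methylene blue-stained for plaque counts.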

Cytomegalovirus [2] = assay: Log value for antiviral activity against Cytomegalovirus (AD169) from MRC5 diploid human embryonic lung cells at 10 ug/mL; type: functional; summary of the method: as §1
Cytomegalovirus [3] = assay: Log value for antiviral activity against Cytomegalovirus (AD169) from MRC5 diploid human embryonic lung cells at 1 ug/mL; type: functional; summary of the method: as §1
Cytomegalovirus [4] = assay: Log value for antiviral activity against Cytomegalovirus (AD169) from MRC5 diploid human embryonic lung cells at 320 ug/mL; type: functional; summary of the method: as §1
[5] = test system: unidentified influenza virus; assay: Inhibitory dose of compound required to inhibit cytopathogenic effects of influenza virus with A2/Aichi/2/68 strain in MDCK cells; type: functional; conditions: read-out: ID50 (the source's name)
[6] = test system: unidentified influenza virus; assay: Tested for inhibition of virus-induced cytopathogenic effect and cytotoxicity of compound against influenza virus with A2/Aichi/2/68 strain in MDCK cell; type: functional
L1210 [7] = assay: Compound was tested for antitumor activity against L1210 leukemia in mouse at dose 2.25 mg/kg administered intraperitoneally in experiment 2; type: functional; conditions: L1210, ip, route intraperitoneal
Summary of the method: (§2)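 Mice bearing L1210, L1210/ara-C, P388 or P388/ara-C leukaemia. Tumour implanted at the site each line names: ip, sc or ic. Drug given ip in physiologic saline on a QD1-9 schedule, at several dose levels per experiment. Life-span runs ended on day 30. Read-out is median % increase in life span versus tumoured untreated controls, with long-term survivors included.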

L1210 [8] = assay: Compound was tested for antitumor activity against L1210/ara-C leukemia in mouse at dose 1.5 mg/kg administered intraperitoneally; type: functional; conditions: L1210, ip, route intraperitoneal; summary of the method: as §2
L1210 [9] = assay: Compound was tested for antitumor activity against L1210/ara-C leukemia in mouse at dose 2.25 mg/kg administered intraperitoneally; type: functional; conditions: L1210, ip, route intraperitoneal; summary of the method: as §2
L1210 [10] = assay: Median percent increase in life span of tumored, treated mice relative to tumored, untreated controls after intraperitoneal dose 0.5 mg/kg daily(for every 3 hr); type: functional; conditions: Mus musculus, L1210, ip
L1210 [11] = assay: Number of 60-day survivors out of 10 tested at dose 1 mg/kg administered intraperitoneally; type: functional, Mus musculus; conditions: route intraperitoneal
L1210 [12] = assay: Compound was tested for antitumor activity against L1210 leukemia in mouse at dose 1 mg/kg administered intraperitoneally in experiment 2; type: functional; conditions: L1210, ip, route intraperitoneal; summary of the method: as §2
M5076 [13] = assay: Compound was tested for antitumor activity against M5076 leukemia in mouse at dose 0.5 mg/kg administered intraperitoneally in experiment 1; type: functional; conditions: M5076, ip, route intraperitoneal
Summary of the method: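 Mice bearing M5076 tumour. Drug given ip in physiologic saline, daily on days 1-13, at several dose levels. Experiment ended on day 30. Read-out is median % increase in life span versus untreated tumoured controls, with long-term survivors included.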

M5076 [14] = assay: Log cell kill at the end of treatment at dose 0.5 mg/kg administered intraperitoneally; type: functional, Mus musculus; conditions: route intraperitoneal
L1210 [15] = assay: Compound was tested for antitumor activity against L1210 leukemia in mouse at dose 1.5 mg/kg administered intracerebrally in experiment 1; type: functional; conditions: L1210, central; summary of the method: as §2
L1210 [16] = assay: Compound was tested for antitumor activity against L1210 leukemia in mouse at dose 1.5 mg/kg administered subcutaneously in experiment 1; type: functional; conditions: L1210, sc, route subcutaneous; summary of the method: as §2
Mus musculus [17] = assay: Compound was tested for antitumor activity against human A549 lung tumor xenografts in athymic mice at dose 1.5 mg/kg administered subrenal capsule in experiment 1; type: functional
Mus musculus [18] = assay: Compound was tested for antitumor activity against human A549 lung tumor xenografts in athymic mice at dose 2 mg/kg administered subrenal capsule in experiment 2; type: functional
Mus musculus [19] = assay: Compound was tested for antitumor activity against human LOX melanoma tumor xenografts in athymic mice at dose 1.5 mg/kg administered intraperitoneally in experiment 2; type: functional; conditions: ip, route intraperitoneal
Summary of the method: (§3)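 Athymic mice carrying human LOX melanoma. Drug given ip in saline on a QD1-9 schedule, at several dose levels. Life-span experiment ended on day 30. Read-out is % increase in life span versus untreated tumoured controls, with long-term survivors included.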

Mus musculus [20] = assay: Compound was tested for antitumor activity against human LOX melanoma tumor xenografts in athymic mice at dose 1 mg/kg administered intraperitoneally in experiment 1; type: functional; conditions: ip, route intraperitoneal; summary of the method: as §3
Mus musculus [21] = assay: Compound was tested for antitumor activity against human LOX melanoma tumor xenografts in athymic mice at dose 2.25 mg/kg administered intraperitoneally; type: functional; conditions: ip, route intraperitoneal; summary of the method: as §3
P388 = assay: Compound was tested for antitumor activity against P388/ara-C leukemia in mouse at dose 1.5 mg/kg administered intraperitoneally in experiment 1; type: functional; conditions: P388, ip, route intraperitoneal; summary of the method: as §2
Punta Toro virus = assay: Tested for inhibition of virus-induced cytopathogenic effect and cytotoxicity of compound against Punta toro virus with adames strain in vero cell; type: functional
Human alphaherpesvirus 3 [22] = assay: Compound was tested for antiviral activity against Varicella-Zoster from human diploid foreskin cells in mono layer culture at 32 ug/ml; type: functional
Summary of the method: (§4)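 VZV isolate DM625 on Huf cells (human diploid foreskin monolayers). Inoculum was left on after 1 h adsorption at 37 °C. Drug overlay in MEM + 2% FBS without agarose, refed with fresh drug at 72 h, in 2% CO2. Cells fixed in 10% formalin and stained with methylene blue; plaques counted day 6. % plaque reduction versus untreated virus controls, triplicates.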

Human alphaherpesvirus 3 [23] = assay: Compound was tested for antiviral activity against Varicella-Zoster from human diploid foreskin cells in mono layer culture at 320 ug/ml; type: functional; summary of the method: as §4
Yellow fever virus = assay: Tested for inhibition of virus-induced cytopathogenic effect and cytotoxicity of compound against yellow fever virus with asibi strain vero cell; type: functional
Vero [24] = assay: Cytotoxicity of compound was determined by reduction in number of viable vero monolayer cells after treatment with 1 ug/mL for 4 days; type: functional, Chlorocebus sabaeus
Summary of the method: (§5)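 Vero monolayers in duplicate cultures, exposed to each drug concentration in medium at 37 °C in a CO2 incubator for 4 days. Viable cells counted by trypan blue exclusion, and % reduction calculated against untreated control cultures.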

Vero [25] = assay: Cytotoxicity of compound was determined by reduction in number of viable vero monolayer cells after treatment with 10 ug/mL for 4 days; type: functional, Chlorocebus sabaeus; summary of the method: as §5
Vero [26] = assay: Cytotoxicity of compound was determined by reduction in number of viable vero monolayer cells after treatment with 320 ug/mL for 4 days; type: functional, Chlorocebus sabaeus; summary of the method: as §5
[27] = Ratio of minimum drug concentration to ID50 of the compound ([…] strain); type: ADME; conditions: read-out: Therapeutic index
Human alphaherpesvirus 3 [28] = assay: Compound was tested for antiviral activity against Varicella-Zoster from human diploid foreskin cells in mono layer culture at 0.32 ug/ml; type: functional; summary of the method: as §4

Nc1ccn([C@@H]2C=C(CO)[C@@H](O)[C@H]2O)c(=O)n1
Reduction in virus yield (Cytomegalovirus [1]): 2 pfu/ml | Reduction in virus yield (Cytomegalovirus [2]): 1.9 pfu/ml | Reduction in virus yield (Cytomegalovirus [3]): 1.4 pfu/ml | Reduction in virus yield (Cytomegalovirus [4]): 5.3 pfu/ml | IC50 [5]: 18.2 µg/mL (≈ 76.1 µM) | Virus rating [6]: 2.4 | ILS at 2.25 mg/kg (L1210 [7]): 57% | ILS at 1.5 mg/kg (L1210 [8]): > 650% | ILS at 2.25 mg/kg (L1210 [9]): > 650% | ILS at 0.5 mg/kg (L1210 [10]): 116% | No. of survivors (L1210 [11]): 6 | ILS at 1 mg/kg (L1210 [12]): 201% | ILS at 0.5 mg/kg (M5076 [13]): 5% | LCK (M5076 [14]): -2 | ILS at 1.5 mg/kg (L1210 [15]): 45% | ILS at 1.5 mg/kg (L1210 [16]): 109% | ILS at 1.5 mg/kg (Mus musculus [17]): -59% | ILS at 2 mg/kg (Mus musculus [18]): 92% | ILS at 1.5 mg/kg (Mus musculus [19]): 80% | ILS at 1 mg/kg (Mus musculus [20]): 119% | ILS at 2.25 mg/kg (Mus musculus [21]): 58% | ILS at 1.5 mg/kg (P388): 165% | Virus rating (Punta Toro virus): 1.5 | Plaque reduction (Human alphaherpesvirus 3 [22]): 36% | Plaque reduction (Human alphaherpesvirus 3 [23]): 36% | Virus rating (Yellow fever virus): 0.9 | Reduction (Vero [24]): 61% | Reduction (Vero [25]): 64% | Reduction (Vero [26]): 67% | selectivity ratio [27]: 3.1 | Plaque reduction (Human alphaherpesvirus 3 [28]): 33%
